Assay results reported in ChEMBL document CHEMBL4043222, “Pyrrolizines: Design, synthesis, anticancer evaluation and investigation of the potential mechanism of action” (Bioorg Med Chem, 2017).

Tests used:
MCF7 = assay: Growth inhibition of human MCF7 cells by MTT assay; format: functional, cell-based
In short: (§1)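 MTT viability. Cells seeded for 24 h, then exposed to compound for 48 h in DMEM/F-12 or DMEM with 5% FBS. Vehicle controls received matching DMSO. MTT added at 0.5 mg/mL for 3 h at 37 °C. Formazan dissolved in DMSO and absorbance read at 570 nm.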

A549 = assay: Growth inhibition of human A549 cells by MTT assay; format: functional, cell-based; in short: as §1
Hep 3B2 = assay: Growth inhibition of human Hep3B cells by MTT assay; format: functional, cell-based; in short: as §1
[1] = target: T1, Prostaglandin G/H synthase 1 (Ovis aries, UniProt P05979); assay: Inhibition of ovine COX1 assessed as reduction in PGH2 formation by measuring PGF2alpha by colorimetric assay
T1 sequence (P05979 whole entry): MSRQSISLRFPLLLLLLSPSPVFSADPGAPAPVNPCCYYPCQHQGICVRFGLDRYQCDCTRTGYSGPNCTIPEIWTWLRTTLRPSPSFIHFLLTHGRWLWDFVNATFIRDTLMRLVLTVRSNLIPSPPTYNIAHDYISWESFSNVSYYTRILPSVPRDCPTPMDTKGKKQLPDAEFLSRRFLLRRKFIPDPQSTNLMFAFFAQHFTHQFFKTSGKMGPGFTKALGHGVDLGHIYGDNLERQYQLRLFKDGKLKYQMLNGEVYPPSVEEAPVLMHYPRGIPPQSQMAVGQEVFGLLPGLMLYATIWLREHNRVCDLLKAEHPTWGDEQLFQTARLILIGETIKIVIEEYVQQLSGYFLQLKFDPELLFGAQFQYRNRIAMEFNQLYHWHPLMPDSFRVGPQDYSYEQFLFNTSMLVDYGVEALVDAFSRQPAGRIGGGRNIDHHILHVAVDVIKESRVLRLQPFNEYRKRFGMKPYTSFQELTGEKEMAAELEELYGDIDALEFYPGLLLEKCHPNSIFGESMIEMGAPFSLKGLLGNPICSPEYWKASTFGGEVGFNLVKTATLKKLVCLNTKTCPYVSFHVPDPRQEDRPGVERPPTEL
In short: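 Colorimetric COX inhibitor screening kit run per the manufacturer, using ovine COX-1. IC50 calculated from three determinations.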

IC50 (MCF7) [µM]	IC50 (A549) [µM]	IC50 [1] [µM]	SMILES	IC50 (Hep 3B2) [µM]
6.97	12.5	4.96	N#Cc1c(N=Cc2cccs2)c(C(=O)Nc2ccccc2)n2c1CCC2	18.6
9.82	11.2	10.6	N#Cc1c(N=Cc2ccc3ccccc3c2)c(C(=O)Nc2ccc(Cl)cc2)n2c1CCC2	12.5
4.72	22.8	7.68	N#Cc1c(N=Cc2cccs2)c(C(=O)Nc2ccc(Cl)cc2)n2c1CCC2	11.6
11.7	17.5	11.3	N#Cc1c(N=Cc2cccnc2)c(C(=O)Nc2ccccc2)n2c1CCC2	25.8
5.35	11.4	10.4	Cc1ccc(NC(=O)c2c(N=Cc3cccs3)c(C#N)c3n2CCC3)cc1	13.8
16.1	29.4	9.23	Cc1ccc(NC(=O)c2c(N=Cc3ccco3)c(C#N)c3n2CCC3)cc1	24.4
15.7	28.4	8.41	N#Cc1c(N=Cc2ccco2)c(C(=O)Nc2ccc(Cl)cc2)n2c1CCC2	27.5
